Results as given in article PMC4122542 (Journal of medicinal chemistry, 2008).

Columns and labels:
[1] = cited from earlier work
RG2 cells [2] = experiment: MTT cytotoxicity assay in wild-type cells; assay type: cell-based, Rat
Outline: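 Non-transduced rat glioma RG2 cells were grown in DMEM with 10% FBS and 1% penicillin/streptomycin at 37 °C under 5% CO2, then seeded at 1.5 × 10^3 cells/well and incubated overnight. Test compound was applied at 0.001–1000 μmol/L in quadruplicate for 72 h at 37 °C. MTT (1 mg/mL) was added for 3 h, and formazan was dissolved in DMSO. A490 (650 nm reference) was blank-subtracted and growth expressed as % of untreated control.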

RG2 cells [3] = experiment: In vitro cell uptake of radiolabeled nucleosides in non-transduced control cells; assay type: cell-based, Rat; settings: 2 h incubation, % of total radioactivity per 10^6 cells, wild-type RG2 cells
RG2TK+ cells = experiment: In vitro cell uptake of radiolabeled nucleosides in HSV1-tk expressing cells; assay type: cell-based, Rat; settings: 2 h incubation, % of total radioactivity per 10^6 cells
[4] = normal mice; cited from earlier work

SMILES: O=c1[nH]c(=O)n([C@@H]2O[C@H](CO)[C@@H](O)[C@@H]2F)cc1I [FIAU]
- Diffusion across the intact BBB [1]: does not diffuse across the intact BBB
- Cytotoxicity to RG2 cells (in words) (RG2 cells [2]): moderately toxic to RG2 cells

SMILES: Nc1nc(O)c2ncn(COC(CO)CO)c2n1 [GCV, ganciclovir]
- Cytotoxicity to RG2 cells (in words) (RG2 cells [2]): not active against RG2 cells

SMILES: O=c1[nH]c(=O)n([C@@H]2O[C@H](CO)[C@@H](O)[C@@H]2F)cc1CCCC[18F] [[^18F]FFBuAU]
- % Uptake per 10^6 Cells, RG2 (RG2 cells [3]): 0.66 % per 10^6 cells

SMILES: O=c1[nH]c(=O)n([C@H]2C[C@H](O)[C@@H](CO)O2)cc1CCCCC[18F] [[^18F]FPeDU]
- % Uptake per 10^6 Cells, RG2 (RG2 cells [3]): 0.23 % per 10^6 cells

SMILES: O=c1[nH]c(=O)n([C@H]2C[C@H](O)[C@@H](CO)O2)cc1CCC[18F] [[^18F]FPrDU]
- % Uptake per 10^6 Cells, RG2TK+ (RG2TK+ cells): 8.4 % per 10^6 cells

SMILES: O=c1[nH]c(=O)n([C@@H]2O[C@H](CO)[C@@H](O)[C@@H]2F)cc1/C=C/[123I] [[^123I]IVFAU]
- Brain uptake [4]: very low brain uptake

SMILES: O=c1[nH]c(=O)n([C@@H]2O[C@H](CO)[C@@H](O)[C@H]2F)cc1/C=C/[123I] [[^123I]IVFRU]
- Brain uptake [4]: very low brain uptake

SMILES: O=c1[nH]c(=O)n([C@@H]2O[C@H](CO)[C@@H](O)[C@@H]2F)cc1[125I] [[^125I]FIAU, 2′-fluoro-2′-deoxy-5-[^125I]iodo-1-β-D-arabinofuranosyluracil]
- % Uptake per 10^6 Cells, RG2 (RG2 cells [3]): 3.44 % per 10^6 cells
- % Uptake per 10^6 Cells, RG2TK+ (RG2TK+ cells): 29.4 % per 10^6 cells
